High-throughput results: PubChem, The Scripps Research Institute Molecular Screening Center
UHRF1 binding = UHRF1 methylated DNA binding inhibitors, primary screen, counter-screen for MBD2 inhibitor project, biochemical, TR-FRET, human UHRF1, single concentration; AID 687016, 2013; E3 ubiquitin-protein ligase UHRF1 (Homo sapiens), Q96T88; actives 0.75% (n = 370,000); UHRF1 binding to methylated oligo; inhibition, % at 4.4 µM;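 also: UHRF1 SRA domain binding a hemimethylated CpG hairpin DNA probe; 0% = median of test compound wells and 100% = reference inhibitor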
Rin1 Abl inh = inhibitors of Rin1-Abl protein binding, primary screen, biochemical, TR-FRET | inhibition, % at 7.35 µM | actives 0.4% (n = 360,000) | AID 588664, 2011 | Tyrosine-protein kinase ABL1 (Homo sapiens) + Ras and Rab interactor 1 (Homo sapiens), …; in the data active = inhibition above about 5%, passing the limit was not always enough
LEDGF integ inh = blockers of LEDGF/p75-dependent integrase strand transfer – biochemical, TR-FRET, high throughput, primary screen. actives 0.64% (n = 370,000). AID 743269, 2014. inhibition, % at 3.7 µM. HIV-1 integrase (with human LEDGF/p75). TR-FRET IN-LEDGF/p75 DNA integration, Eu/Cy5;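 active = inhibition above the screen-wide mean plus 3 SD, cut at about 13% in these data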;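 also: signal is the Cy5 over europium emission ratio at 671 and 618 nm; 0% = plate median of compound wells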
TDP2 absorb = human TDP2 enzyme inhibitors, primary screen, biochemical, epi absorbance, recombinant enzyme; T5PNP hydrolysis, p-nitrophenol absorbance 415 nm; inhibition, % at 12.8 µM; actives 0.34% (n = 370,000); AID 720702, 2013;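 active = inhibition above the mean of all tested compounds plus 3 SD, set per campaign, cut at about 25% in these data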;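 also: 0% = DMSO with enzyme and 100% = buffer with substrate but no TDP2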
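Assay system: Recombinant human TDP2 | Quantity: 120 nM TDP2 per well | Incubation: 2 h at 37 °C | Signal: Epi absorbance | Evaluation: Percent inhibition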
MBD2 DNA inh = inhibitors of MBD2 binding to methylated DNA, primary screen, biochemical, TR-FRET, DNA-binding domain, human. AID 686964, 2013. inhibition, % at 4.4 µM. actives 0.31% (n = 370,000). Methyl-CpG-binding domain protein 2 (Homo sapiens), Q9UBB5. MBD2 binding to methylated oligonucleotide; in the data active = inhibition above about 13%
Rin1 Abl conf = Rin1-Abl binding inhibitor retest, confirmation, biochemical, TR-FRET. purified proteins. shares compounds with Rin1 Abl inh. inhibition, % at 7.35 µM. actives 49% (n = 1,300); in the data active = inhibition above about 6.5%
GFP quencher = GFP fluorescence inhibitors and quenchers, artefact control for Rin1-Abl interaction inhibitor project, biochemical; shares compounds with Rin1 Abl inh; inhibitors/quenchers counterscreen; inhibition, % at 6.75 µM; actives 8.5% (n = 1,300); AID 602125, 2011; in the data active = inhibition above about 6.5%;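 also: ABL1-eGFP fusion protein alone without its partner RIN1-SBP; 0% = protein with vehicle and 100% = wells lacking protein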
GFP quench DR = GFP fluorescence inhibitors and quenchers, dose response, artefact control for Rin1-Abl interaction inhibitor project, biochemical | GFP fluorescence interference/quenching counterscreen | 230 tested, under 10 active | shares compounds with Rin1 Abl inh | IC50, µM | AID 602182, 2012; call rule not given here;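 also: ABL1-eGFP fusion protein alone without its RIN1 binding partner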
UHRF1 ctr MBD2 = UHRF1 methylated DNA binding inhibitors, counter-screen for MBD2 inhibitor project, biochemical, TR-FRET, human UHRF1; shares compounds with MBD2 DNA inh; AID 720530, 2013; UHRF1 binding to methylated oligonucleotide; inhibition, % at 4.4 µM; actives 25% (n = 1,000);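 also: UHRF1 SRA domain binding a labeled hemimethylated CpG hairpin DNA; 0% = vehicle only and 100% = reference inhibitor with vehicle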
MBD2 DBD conf = inhibitors of MBD2 binding to methylated DNA, confirmation, biochemical, TR-FRET, DNA-binding domain, human | shares compounds with MBD2 DNA inh | TR-FRET MBD2-DBD binding to methylated oligonucleotide | inhibition, % at 4.4 µM | actives 26% (n = 1,000); in the data active = inhibition above about 14%
TDP2 confirm = human TDP2 enzyme inhibitors, retest, confirmation, biochemical, epi absorbance, recombinant enzyme; inhibition, % at 12.8 µM; absorbance read-out; actives 22% (n = 1,100); shares compounds with TDP2 absorb; in the data active = inhibition above about 25%;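 also: 0% = vehicle with enzyme and 100% = no enzyme buffer only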
* = called active by the depositor; · = not tested or not shown. Hits are enriched below; roughly 1.9% of the tested compounds scored in any of these assays. Rule as the data show it, unless noted: active = inhibition above about 21%; inactive = the rest.

SMILES | UHRF1 binding | Rin1 Abl inh | LEDGF integ inh | TDP2 absorb | MBD2 DNA inh | Rin1 Abl conf | GFP quencher | others
COP(=O)(O)C[C@@H]1CCc2cc(C)cc([C@H](CC(C)C)NC(=O)OCc3ccccc3)c2O1 | 5 | · | -5 | -9 | 6 | · | ·
c1ccc(C(c2ccccn2)c2ccccn2)cc1 | 19 | 6.5* | 0 | 2 | 9 | 7.3* | 1
Cc1ccc(C)c(S(=O)(=O)Nc2cc(SCC(=O)O)c(O)c3ccccc23)c1 | · | 2 | · | · | · | · | ·
CC1=NN(c2ccc(Cl)c(C(=O)O)c2)C(=O)C1 | 7 | 7.2* | 6 | 44* | 2 | 0 | 0 | TDP2 confirm=6
Nc1c(C(=O)NCc2ccc3c(c2)OCO3)nnn1Cc1cccc(F)c1 | 4 | 8.4* | -1 | 10 | 1 | 10* | -2
O=C(O)CC1c2ccccc2CCN1S(=O)(=O)c1ccccc1 (configuration not stated) | -1 | -1 | 2 | -6 | 5 | · | ·
O=C1CCCC2=C1C1(O)C(=O)c3ccccc3C1(O)O2 (configuration not stated) | -7 | 19* | 2 | 53* | -8 | 9.1* | -2 | TDP2 confirm=59*
O=C(O)c1cccc(NC2=C(N3CCOCC3)C(=O)c3ccccc3C2=O)c1 | 2 | 7.2* | 1 | 37* | -4 | -7 | -1 | TDP2 confirm=51*
CN(C)CCCn1c(NC(=O)C2CCCCC2)nc2ccccc21 | -3 | 0 | 3 | -8 | 0 | · | ·
COc1cccc(CC(=O)Nc2ccc(S(=O)(=O)N3CCCCC3)cc2)c1 | 1 | 8.9* | -1 | 0 | 13* | 5 | 0 | UHRF1 ctr MBD2=5;MBD2 DBD conf=3
O=C(NCCc1ccccc1)OCc1cn(-c2cccc(C(F)(F)F)c2)nn1 | -5 | · | 1 | 4 | -4 | · | ·
O=C(NCC(c1cccs1)N1CCOCC1)c1ccccc1NS(=O)(=O)c1cccc([N+](=O)[O-])c1 (configuration not stated) | 0 | 2 | -1 | 3 | 6 | · | ·
Cc1c(C(=O)N(C)C)c2cc(Cl)ccc2n1O | -4 | 1 | 1 | 2 | 0 | · | ·
COc1cccc(N2CCN(CC(=O)NCc3ccc(F)cc3)CC2)c1 | 0 | · | 1 | 4 | -2 | · | ·
CC(=O)Nc1cccc(-c2ccnc3c2CC(C)(C(=O)NCc2ccc(N(C)C)cc2)O3)c1 (configuration not stated) | 1 | 6.7* | -2 | -3 | 5 | 6 | -2
C=C(C)CSc1nc2sc3c(c2c(=O)n1-c1ccccc1)CCN(C)C3 | -1 | -7 | 1 | 11 | -1 | · | ·
CCNS(=O)(=O)c1ccc(CCC(=O)O)cc1 | -1 | 8.8* | -2 | 7 | -3 | -1 | 1
CCSc1nnc(NC(=O)CSc2nc3c(c(=O)n2C)SC(C)C3)s1 (configuration not stated) | 3 | 9.5* | 0 | 10 | 4 | -3 | 1
O=C(NCc1ccco1)C1CCCN(S(=O)(=O)c2ccc(F)cc2)C1 (configuration not stated) | 1 | · | 4 | -5 | -2 | · | ·
O=C(NN=c1c(=O)c2ccccc2c1=O)c1ccccc1 | -2 | 23* | 9 | 57* | -8 | 29* | 0 | GFP quench DR=>68;TDP2 confirm=78*
COc1ccc(-n2c(NC(=O)c3ccco3)c(C#N)c3nc4ccccc4nc32)cc1 | 11 | 19* | 7 | 60* | 3 | 6 | 3 | TDP2 confirm=67*
CC(=O)Nc1ccc(NC(=O)C(NC(=O)c2ccc(Cl)cc2)C(C)C)cc1 (configuration not stated) | 2 | -2 | 0 | 6 | -2 | · | ·
CCN(CC)c1ccc(NC(=O)CSc2nnc(-c3ccc(Cl)cc3)n2Cc2ccco2)cc1 | 1 | · | -1 | 1 | 3 | · | ·
CCOC(=O)c1csc(NC(=O)C2CCCN(S(=O)(=O)c3ccc([N+](=O)[O-])cc3)C2)n1 (configuration not stated) | 0 | · | 4 | 4 | -1 | · | ·
Cc1ccc(S(=O)(=O)/N=C2\C=C(Nc3ccc(O)cc3)C(=O)c3ccccc32)cc1 | · | -2 | · | · | · | · | ·
Cc1ccc(-n2c(SCC(=O)NCc3ccco3)nnc2-c2cccnc2)c(C)c1 | 0 | 12* | 1 | 1 | 0 | 9.7* | -1
O=C1C(=O)c2cccnc2-c2ncccc21 | 12 | 50* | 13 | 104* | 13 | 49* | 1 | GFP quench DR=>67;TDP2 confirm=89*
C=CCN(Cc1ccc(OC)cc1OC)C(C#Cc1ccccc1)c1ccccc1 (configuration not stated) | 0 | · | -3 | 10 | 2 | · | ·
O=C(OC12CCCN(C1)/C(=C/c1cccnc1)C2)c1ccc(F)cc1 (configuration not stated) | -2 | · | -1 | 4 | -4 | · | ·
CN1CCN(c2ccc(CNC(=O)C3Cc4c(-c5ccccc5)ccnc4O3)cc2)CC1 (configuration not stated) | 0 | 8.1* | 0 | -8 | -1 | 5 | -1
